Source: ChEMBL document CHEMBL3102842, “Direct synthesis of C3-mono-functionalized oxindoles from N-unprotected 2-oxindole and their antileishmanial activity” (Bioorg Med Chem, 2014)
Converted amounts (≈) assume the structure as drawn.

Legend:
[1] = Cytotoxicity against mouse RAW264.7 cells after 24 hrs by MTT assay; assay type: cell-based; details: read-out: TC50
In short: (§1)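 RAW 264.7 cells in RPMI 1640 with L-glutamine, 10% FBS and penicillin/streptomycin, seeded at 1×10^5 cells/well and left to adhere overnight at 37 °C, 5% CO2. Compounds at 10, 50 and 100 µg/mL, 37 °C. MTT (5 mg/mL) added for 4 h, formazan dissolved in DMSO, A540 read. Survival expressed as percent of untreated control, in triplicate. TC50 taken as the 50% macrophage-death concentration.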

Leishmania infantum [2] = assay: Antileishmanial activity against Leishmania infantum zymodeme MON-1 axenic amastigotes assessed as parasite survival after 24 hrs; assay type: functional, organism-based; details: zymodeme MON-1, 24 h
In short: (§2)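 Axenic amastigotes grown cell-free at 37 °C, 5% CO2 in MAA/20 (modified medium 199 with Hank's salts, tryptocasein, glucose, glutamine, NaHCO3, hemin, 25 mM HEPES, pH 6.5, 20% heat-inactivated FBS). Compounds in DMSO (≤1% v/v) at 10–100 µg/mL, 37 °C. Viability read after TO-PRO-3 staining (10 min, room temperature) by ImageStream imaging cytometry, ≥10,000 events per sample.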

Leishmania infantum [3] = assay: Antileishmanial activity against Leishmania infantum zymodeme MON-1 promastigotes assessed as parasite survival after 48 hrs; assay type: functional, organism-based; details: zymodeme MON-1, 48 h
In short: (§3)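 Log-phase promastigotes from 26 °C Schneider's Drosophila medium with 10% heat-inactivated FCS, pH 7.2, adjusted to 5×10^6 parasites/mL. Compounds in DMSO (≤1% v/v) at 10–100 µg/mL, incubated at 26 °C. Surviving promastigotes counted in a Neubauer chamber and compared with drug-free controls.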

Leishmania infantum [4] = assay: Antileishmanial activity against Leishmania infantum zymodeme MON-1 promastigotes assessed as parasite survival at 10 to 100 ug/ml after 48 hrs; assay type: functional; in short: as §3
[5] = Therapeutic index, ratio of TC50 for mouse RAW264.7 cells to EC50 for Leishmania infantum zymodeme MON-1 promastigotes after 24 hrs; details: read-out: TI
In short: (§4)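 Index calculated as TC50 on RAW 264.7 macrophages (MTT assay) divided by EC50 on L. infantum promastigotes or axenic amastigotes, using the same incubation time (24 or 48 h) for both.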

[6] = Therapeutic index, ratio of TC50 for mouse RAW264.7 cells to EC50 for Leishmania infantum zymodeme MON-1 promastigotes after 48 hrs; details: read-out: TI; in short: as §4
[7] = Therapeutic index, ratio of TC50 for mouse RAW264.7 cells to EC50 for Leishmania infantum zymodeme MON-1 axenic amastigotes; details: read-out: TI; in short: as §4
Leishmania infantum [8] = assay: Antileishmanial activity against Leishmania infantum zymodeme MON-1 axenic amastigotes assessed as parasite survival after 48 hrs; assay type: functional, organism-based; details: zymodeme MON-1, 48 h; in short: as §2
[9] = Cytotoxicity against mouse RAW264.7 cells after 48 hrs by MTT assay; assay type: cell-based; details: read-out: TC50; in short: as §1
[10] = Therapeutic index, ratio of TC50 for mouse RAW264.7 cells to EC50 for Leishmania infantum zymodeme MON-1 axenic amastigotes after 48 hrs; details: read-out: TI; in short: as §4
Leishmania infantum [11] = assay: Antileishmanial activity against Leishmania infantum zymodeme MON-1 promastigotes assessed as parasite survival after 24 hrs; assay type: functional, organism-based; details: zymodeme MON-1, 24 h; in short: as §3

Compound | CC50 at 24 h [1] [µg/mL] | EC50 (Leishmania infantum [2]) [µg/mL] | EC95 (Leishmania infantum [2]) [µg/mL] | EC50 (Leishmania infantum [3]) [µg/mL] | EC95 (Leishmania infantum [3]) [µg/mL] | Activity (Leishmania infantum [4]) [%] | selectivity ratio at 24 h [5] | selectivity ratio at 48 h [6] | selectivity ratio [7] | EC50 (Leishmania infantum [8]) [µg/mL] | EC95 (Leishmania infantum [8]) [µg/mL] | CC50 at 48 h [9] [µg/mL] | selectivity ratio at 48 h [10] | EC50 (Leishmania infantum [11]) [µg/mL] | EC95 (Leishmania infantum [11]) [µg/mL]
Cc1ccc([C@@H]2CC(=O)C[C@@H](c3ccc(C)cc3)C23C(=O)Nc2ccccc23)cc1 | 62.8 (≈ 159 µM) | 5.9 (≈ 14.9 µM) | 69.4 (≈ 175 µM) | 2 (≈ 5.06 µM) | 71.4 (≈ 181 µM) | >74 | 10.2 | 18.7 | 10.6 | 1.9 (≈ 4.8 µM) | 69.9 (≈ 177 µM) | 38.6 (≈ 97.6 µM) | 20.3 | 6.1 (≈ 15.4 µM) | 72.1 (≈ 182 µM)
COc1ccc([C@@H]2CC(=O)C[C@@H](c3ccc(OC)cc3)C23C(=O)Nc2ccccc23)cc1 | 80.5 (≈ 188 µM) | 21 (≈ 49.1 µM) | 79.3 (≈ 185 µM) | 16.2 (≈ 37.9 µM) | 75.2 (≈ 176 µM) | >74 | 3.3 | 3.1 | 3.8 | 15.1 (≈ 35.3 µM) | 74.8 (≈ 175 µM) | 51 (≈ 119 µM) | 3.4 | 23.9 (≈ 55.9 µM) | 82.4 (≈ 193 µM)
O=C1C[C@@H](c2ccc(Cl)cc2)C2(C(=O)Nc3ccccc32)[C@H](c2ccc(Cl)cc2)C1 | 44 (≈ 101 µM) | 21 (≈ 48.1 µM) | 75.2 (≈ 172 µM) | 5.1 (≈ 11.7 µM) | 72.1 (≈ 165 µM) | >74 | 1.8 | 4.2 | 2.1 | 4.9 (≈ 11.2 µM) | 69.9 (≈ 160 µM) | 21.3 (≈ 48.8 µM) | 4.4 | 23.4 (≈ 53.6 µM) | 77.1 (≈ 177 µM)
O=C(CC(c1ccc(Cl)cc1)C1C(=O)Nc2ccccc21)c1ccccc1 (configuration not stated) | 36.9 (≈ 98.2 µM) | 18.5 (≈ 49.2 µM) | 74 (≈ 197 µM) | 11.5 (≈ 30.6 µM) | 73.6 (≈ 196 µM) |  | 1.8 | 3 | 2 | 10.1 (≈ 26.9 µM) | 70.2 (≈ 187 µM) | 35 (≈ 93.1 µM) | 3.5 | 19.7 (≈ 52.4 µM) | 76.5 (≈ 204 µM)
O=C(CC(c1cccc(Cl)c1)C1C(=O)Nc2ccccc21)c1ccccc1 (configuration not stated) | 193 (≈ 514 µM) | 30.5 (≈ 81.1 µM) | 80.2 (≈ 213 µM) | 13.2 (≈ 35.1 µM) | 74 (≈ 197 µM) |  | 6.1 | 8.8 | 6.3 | 12.5 (≈ 33.3 µM) | 71.5 (≈ 190 µM) | 116 (≈ 309 µM) | 9.3 | 31.6 (≈ 84.1 µM) | 85.5 (≈ 227 µM)
O=C1C[C@@H](c2ccccc2)C2(C(=O)Nc3ccccc32)[C@H](c2ccccc2)C1 | 88.8 (≈ 242 µM) | 28.5 (≈ 77.6 µM) | 78.3 (≈ 213 µM) | 6.9 (≈ 18.8 µM) | 73.2 (≈ 199 µM) | >74 | 2.9 | 9.4 | 3.1 | 5.7 (≈ 15.5 µM) | 74.1 (≈ 202 µM) | 65.2 (≈ 177 µM) | 11.4 | 29.8 (≈ 81.1 µM) | 86.1 (≈ 234 µM)
O=C(C[C@@H](c1ccccc1)[C@H]1C(=O)Nc2ccccc21)c1ccccc1 (relative stereo) | 71.6 (≈ 210 µM) | 15.3 (≈ 44.8 µM) | 75.6 (≈ 221 µM) | 6.3 (≈ 18.5 µM) | 72.1 (≈ 211 µM) |  | 4.4 | 10.6 | 4.7 | 5.9 (≈ 17.3 µM) | 69.4 (≈ 203 µM) | 66.6 (≈ 195 µM) | 11.2 | 16.2 (≈ 47.5 µM) | 77.8 (≈ 228 µM)
Cc1ccc([C@H](CC(=O)c2ccccc2)[C@H]2C(=O)Nc3ccccc32)cc1 (relative stereo) | 93.3 (≈ 262 µM) | 60.1 (≈ 169 µM) | 99.5 (≈ 280 µM) | 51.6 (≈ 145 µM) | 96 (≈ 270 µM) |  | 1.5 | 1.3 | 1.6 | 48.4 (≈ 136 µM) | 94.3 (≈ 265 µM) | 67.6 (≈ 190 µM) | 1.3 | 62 (≈ 174 µM) | 111 (≈ 312 µM)
COc1ccc([C@H](CC(=O)c2ccccc2)[C@H]2C(=O)Nc3ccccc32)cc1 (relative stereo) | 41 (≈ 110 µM) | 24.2 (≈ 65.2 µM) | 75.4 (≈ 203 µM) | 14.2 (≈ 38.2 µM) | 74 (≈ 199 µM) |  | 1.3 | 2.5 | 1.7 | 13.1 (≈ 35.3 µM) | 71.2 (≈ 192 µM) | 35.4 (≈ 95.3 µM) | 2.7 | 29.7 (≈ 80 µM) | 78.5 (≈ 211 µM)
C[C@@H]1[C@H](O)[C@@H](C)/C=C/C=C/C=C/C=C/C=C/C=C/C=C/[C@H](O[C@@H]2O[C@H](C)[C@@H](O)[C@H](N)[C@@H]2O)C[C@@H]2O[C@](O)(C[C@@H](O)C[C@@H](O)[C@H](O)CC[C@@H](O)C[C@@H](O)CC(=O)O[C@H]1C)C[C@H](O)[C@H]2C(=O)O [AMPHOTERICIN B] | 19.6 (≈ 21.2 µM) | 0.5 (≈ 0.541 µM) | 3.9 (≈ 4.22 µM) | 0.4 (≈ 0.433 µM) | 3.9 (≈ 4.22 µM) |  | 35.1 | 8.2 | 39.1 | 0.4 (≈ 0.433 µM) | 3.4 (≈ 3.68 µM) | 3.1 (≈ 3.35 µM) | 8.2 | 0.55 (≈ 0.595 µM) | 3.9 (≈ 4.22 µM)
O=C(/C=C/c1ccccc1)c1ccccc1 [CHALCONE] | 28.1 (≈ 135 µM) | 5.1 (≈ 24.5 µM) | 79.5 (≈ 382 µM) | 1.5 (≈ 7.2 µM) | 71.1 (≈ 341 µM) |  | 4.9 | 20.1 | 5.5 | 1.3 (≈ 6.24 µM) | 69.9 (≈ 336 µM) | 30.7 (≈ 147 µM) | 23.7 | 5.7 (≈ 27.4 µM) | 83.5 (≈ 401 µM)
O=C1Cc2ccccc2N1 [OXINDOLE] | 126 (≈ 945 µM) | 199 (≈ 1490 µM) | 430 (≈ 3230 µM) | 72.4 (≈ 544 µM) | 146 (≈ 1100 µM) |  | 0.5 | 2.1 | 0.6 | 69.5 (≈ 522 µM) | 136 (≈ 1020 µM) | 154 (≈ 1160 µM) | 2.2 | 232 (≈ 1750 µM) | 447 (≈ 3360 µM)
